Test results from ChEMBL document CHEMBL1125755, “Synthesis and structure-activity relationships of benzo[b]thienylallylamine antimycotics” (1991).
≈ marks a conversion by molar mass, not a printed value.

Legend:
Candida albicans [1] = assay: Evaluated in vitro for the minimum inhibitory concentration against Candida albicans 124; format: functional
Procedure, shortened: (§1)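 Yeast tube dilution in malt extract broth (pH 4.8), with compounds in DMSO serially diluted in the medium. Inoculum was blastospores from about 30-h shaken cultures in yeast nitrogen base at 37 °C. Growth was read after 48 h at 30 °C. MIC was the lowest concentration without macroscopically visible growth.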

Microsporum canis [2] = assay: Evaluated in vitro for the minimum inhibitory concentration against Microsporum canis.; format: functional
Procedure, shortened: (§2)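 Dermatophytes were tested in glass tubes of Sabouraud's dextrose broth (pH 6.5) against DMSO-dissolved compounds serially diluted in the medium. Inoculum was taken by spatula from 21-day Kimming agar cultures grown at 30 °C. Incubation was 7 days at 30 °C. MIC was the lowest concentration showing no macroscopic fungal growth.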

Candida parapsilosis [3] = assay: Evaluated in vitro for the minimum inhibitory concentration against Candida parapsilosis 39.; format: functional; conditions: Lodderomyces parapsilosis; procedure, shortened: as §1
Trichophyton benhamiae [4] = assay: Evaluated in vitro for the minimum inhibitory concentration against Trichophyton mentagrophytes; format: functional, Arthroderma benhamiae; procedure, shortened: as §2
Sporothrix schenckii [5] = assay: Evaluated in vitro for the minimum inhibitory concentration against Sporothrix schenckii.
Aspergillus fumigatus [6] = assay: In vitro minimum inhibitory concentration which is the lowest concentration at which no signs of fungal growth were detected against Aspergillus fumigatus
Aspergillus fumigatus [7] = assay: Evaluated in vitro for the minimum inhibitory concentration against Aspergillus fumigatus.
Candida parapsilosis [8] = assay: In vitro minimum inhibitory concentration which is the lowest concentration at which no signs of fungal growth were detected against Candida parapsilosis 39.; format: functional; conditions: Lodderomyces parapsilosis; procedure, shortened: as §1
Sporothrix schenckii [9] = assay: In vitro minimum inhibitory concentration which is the lowest concentration at which no signs of fungal growth were detected against Sporothrix schenckii
Aspergillus fumigatus [10] = assay: In vitro minimum inhibitory concentration which is the lowest concentration at which no signs of fungal growth were detected against Aspergillus fumigatus.
Microsporum canis [11] = assay: In vitro minimum inhibitory concentration which is the lowest concentration at which no signs of fungal growth were detected against Microsporum canis.; format: functional; procedure, shortened: as §2
Candida albicans [12] = assay: In vitro minimum inhibitory concentration which is the lowest concentration at which no signs of fungal growth were detected against Candida albicans 124; format: functional; procedure, shortened: as §1
Trichophyton benhamiae [13] = assay: In vitro minimum inhibitory concentration which is the lowest concentration at which no signs of fungal growth were detected against Trichophyton mentagrophytes.; format: functional, Arthroderma benhamiae; procedure, shortened: as §2
Aspergillus niger = assay: In vitro minimum inhibitory concentration at which no signs of fungal growth were detected against laboratory adapted strains of Aspergillus niger.; format: functional
Procedure, shortened: (§3)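 Inoculum of filamentous fungi harvested from 21-day-old Kimming agar cultures grown at 30 °C. Broth dilution in glass tubes with Sabouraud's dextrose broth (pH 6.5); compounds dissolved in DMSO and serially diluted in medium. Incubation at 30 °C, read after 72 h. MIC taken as the lowest concentration with no macroscopically visible growth.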

Sporothrix schenckii [14] = assay: In vitro minimum inhibitory concentration at which no signs of fungal growth were detected against laboratory adapted strains of Sporotrix schenck ii.; format: functional
Procedure, shortened: (§4)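 Sabouraud's dextrose broth (pH 6.5) in glass tubes; compounds dissolved in DMSO and serially diluted with medium. Incubated at 30 °C and read after 7 days. MIC is the lowest concentration with no macroscopically visible fungal growth.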

Aspergillus fumigatus [15] = assay: In vitro minimum inhibitory concentration at which no signs of fungal growth were detected against laboratory adapted strains of Aspergillus fumigatus.; format: functional; procedure, shortened: as §3
Nakaseomyces glabratus [16] = assay: In vitro minimum inhibitory concentration at which no signs of fungal growth were detected against laboratory adapted strains of Torulopsis glabrata.; format: functional
Procedure, shortened: (§5)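 Yeast blastospores taken from shaken cultures about 30 h old, grown at 37 °C in yeast nitrogen base. Tube dilution used malt extract broth (pH 4.8); compounds were dissolved in DMSO and serially diluted in medium. Incubated at 30 °C and read after 48 h. MIC is the lowest concentration with no macroscopic growth.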

Candida albicans [17] = assay: In vitro minimum inhibitory concentration at which no signs of fungal growth were detected against laboratory adapted strains of Candida albicans.; format: functional; procedure, shortened: as §5
Candida parapsilosis [18] = assay: In vitro minimum inhibitory concentration at which no signs of fungal growth were detected against laboratory adapted strains of Candida parapsilosis.; format: functional; conditions: Lodderomyces parapsilosis; procedure, shortened: as §5
Arthrodermataceae [19] = assay: In vitro minimum inhibitory concentration at which no signs of fungal growth were detected against laboratory adapted strains of dermatophytes.; format: functional; procedure, shortened: as §4
Arthrodermataceae [20] = assay: In vitro minimum inhibitory concentration at which no signs of fungal growth were detected against clinical isolated strains of dermatophytes.; format: functional; procedure, shortened: as §2
Candida albicans [21] = assay: In vitro minimum inhibitory concentration at which no signs of fungal growth were detected against clinical isolated strains of Candida albicans.; format: functional; procedure, shortened: as §1
[22] = test system: Scopulariopsis brevicaulis; assay: In vitro minimum inhibitory concentration at which no signs of fungal growth were detected against laboratory adapted strains of Scopulariopsis brevicaulis.; format: functional
Procedure, shortened: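 Inoculum of this mould harvested from 21-day-old Kimming agar cultures grown at 30 °C. Compounds dissolved in DMSO and serially diluted in broth in glass tubes. Incubated at 30 °C and read after 72 h. MIC is the lowest concentration with no macroscopically detectable growth.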

Nakaseomyces glabratus [23] = assay: In vitro minimum inhibitory concentration at which no signs of fungal growth were detected against laboratory adapted strains of Torulopsis glabrata; format: functional; procedure, shortened: as §5
Arthrodermataceae [24] = assay: In vitro minimum inhibitory concentration at which no signs of fungal growth were detected against clinically isolated strains of dermatophytes.; format: functional; procedure, shortened: as §2
Candida albicans [25] = assay: In vitro minimum inhibitory concentration at which no signs of fungal growth were detected against clinically isolated strains of Candida albicans.; format: functional; procedure, shortened: as §1
Sporothrix schenckii [26] = assay: In vitro minimum inhibitory concentration at which no signs of fungal growth were detected against laboratory adapted strains of Sporothrix schenck ii; format: functional; procedure, shortened: as §4

Compound | MIC (Candida albicans [1]) [mg/L] | MIC (Microsporum canis [2]) [mg/L] | MIC (Candida parapsilosis [3]) [mg/L] | MIC (Trichophyton benhamiae [4]) [mg/L] | MIC (Sporothrix schenckii [5]) [mg/L] | MIC (Aspergillus fumigatus [7]) [mg/L] | also measured
CN(C/C=C/C#CC(C)(C)C)Cc1cc2ccccc2s1 | > 200 | > 100 | > 200 | > 100 | > 100 |  | 
CN(C/C=C/C#CC(C)(C)C)Cc1csc2ccc(Cl)cc12 | 12.5 (≈ 37.7 µM) | 0.006 (≈ 0.0181 µM) | 0.4 (≈ 1.21 µM) | 0.006 (≈ 0.0181 µM) | 3.13 (≈ 9.43 µM) |  | MIC (Aspergillus fumigatus [6]): 0.4 mg/L (≈ 1.21 µM)
CN(C/C=C/C#CC(C)(C)C)Cc1c(Cl)sc2ccccc12 | > 200 | 0.1 (≈ 0.301 µM) | 6.25 (≈ 18.8 µM) | 0.1 (≈ 0.301 µM) | > 200 | > 200 | 
CN(C/C=C/C#CC(C)(C)C)Cc1cccc2c(C=O)csc12 |  |  |  |  |  |  | MIC (Candida parapsilosis [8]): 0.4 mg/L (≈ 1.23 µM); MIC (Sporothrix schenckii [9]): 1.56 mg/L (≈ 4.79 µM); MIC (Aspergillus fumigatus [10]): 0.4 mg/L (≈ 1.23 µM); MIC (Microsporum canis [11]): 0.02 mg/L (≈ 0.0614 µM); MIC (Candida albicans [12]): 6.25 mg/L (≈ 19.2 µM); MIC (Trichophyton benhamiae [13]): 0.05 mg/L (≈ 0.154 µM)
CN(C/C=C/C#CC(C)(C)C)Cc1ccc2sccc2c1 | 200 (≈ 672 µM) | 1.56 (≈ 5.24 µM) | 100 (≈ 336 µM) | 0.4 (≈ 1.34 µM) | > 200 | 1.56 (≈ 5.24 µM) | 
CN(C/C=C/C#CC(C)(C)C)Cc1csc2ccccc12.Cl | 100 | 0.02 | 3.13 | 0.01 | 3.13 | 0.8 | 
CN(C/C=C/C#CC(C)(C)C)Cc1cccc2c(Cl)csc12.Cl | 0.8 | 0.003 | 0.1 | 0.0015 | 0.1 | 0.2 | MIC (Aspergillus niger): 0.02 mg/L; MIC (Sporothrix schenckii [14]): 0.1 mg/L; MIC (Aspergillus fumigatus [15]): 0.05 mg/L; MIC (Nakaseomyces glabratus [16]): > 100 mg/L; MIC (Candida albicans [17]): 0.4 mg/L; MIC (Candida parapsilosis [18]): 0.02 mg/L; MIC (Arthrodermataceae [19]): 0.003 mg/L; MIC (Arthrodermataceae [20]): 0.02 mg/L; MIC (Candida albicans [21]): 3.13 mg/L; MIC [22]: 0.05 mg/L
CN(C/C=C/C#CC(C)(C)C)Cc1cccc2scc(Cl)c12.Cl | 50 | 0.1 | 6.25 | 0.05 | 25 | 0.8 | 
CN(C/C=C/C#CC(C)(C)C)Cc1csc2c(Cl)cccc12.Cl | 25 | 0.05 | 1.56 | 0.02 | > 100 | 0.8 | 
CN(C/C=C/C#CC(C)(C)C)Cc1cccc2sccc12.Cl | 50 | 0.01 | 1.56 | 0.006 | 0.8 | 0.4 | 
CN(C/C=C/C#CC(C)(C)C)Cc1cccc2c(C(F)(F)F)csc12.Cl | 3.13 | 0.1 | 1.56 | 0.05 | 50 | 12.5 | 
CN(C/C=C/C#CC(C)(C)C)Cc1cc(Cl)cc2ccsc12.Cl | > 200 | 0.1 | 0.2 | 0.05 | > 200 | 3.13 | 
CSc1csc2c(CN(C)C/C=C/C#CC(C)(C)C)cccc12.Cl | 6.25 | 0.1 | 0.8 | 0.02 | > 200 | 6.25 | 
CN(C/C=C/C#CC(C)(C)C)Cc1cccc2c(C#N)csc12.Cl |  |  |  |  |  |  | MIC (Candida parapsilosis [8]): 0.2 mg/L; MIC (Sporothrix schenckii [9]): 0.4 mg/L; MIC (Aspergillus fumigatus [10]): 3.13 mg/L; MIC (Microsporum canis [11]): 0.01 mg/L; MIC (Candida albicans [12]): 3.13 mg/L; MIC (Trichophyton benhamiae [13]): 0.02 mg/L
CN(C/C=C/C#CC(C)(C)C)Cc1ccc(Cl)c2ccsc12.Cl | 100 | 0.4 | 0.8 | 0.1 | > 200 | > 200 | 
CN(C/C=C/C#CC(C)(C)C)Cc1cccc2sc(Cl)cc12.Cl | 25 | 0.006 | 0.2 | 0.006 | 6.25 | 0.2 | 
CN(C/C=C/C#CC(C)(C)C)Cc1cccc2cc(F)sc12.Cl | 25 | 0.01 |  | 0.006 | 3.13 | 0.05 | MIC (Candida parapsilosis [8]): 6.25 mg/L
CN(C/C=C/C#CC(C)(C)C)Cc1cccc2ccsc12.Cl | 25 | 0.01 | 0.8 | 0.006 | 0.1 | 0.2 | 
CN(C/C=C/C#CC(C)(C)C)Cc1cccc2cc(Cl)sc12.Cl | > 100 | 0.01 | 0.8 | 0.01 | > 100 | > 100 | 
CN(C/C=C/C#CC(C)(C)C)Cc1cccc2c(Br)csc12.Cl |  |  |  |  |  |  | MIC (Candida parapsilosis [8]): 0.2 mg/L; MIC (Sporothrix schenckii [9]): 0.4 mg/L; MIC (Aspergillus fumigatus [10]): 0.8 mg/L; MIC (Microsporum canis [11]): 0.006 mg/L; MIC (Candida albicans [12]): 0.8 mg/L; MIC (Trichophyton benhamiae [13]): 0.006 mg/L
Cc1csc2c(CN(C)C/C=C/C#CC(C)(C)C)cccc12.Cl | 3.13 | 0.006 | 0.4 | 0.006 | 0.1 | 0.4 | 
CN(C/C=C/C#CC(C)(C)C)Cc1cccc2c(F)csc12.Cl | 0.8 | 0.0015 | 0.1 | 0.0008 | 0.05 | 0.1 | 
CN(C/C=C/C#CC(C)(C)C)Cc1cccc2ccccc12 [TERBINAFINE] |  |  |  |  |  |  | MIC (Aspergillus niger): 0.02 mg/L (≈ 0.0686 µM); MIC (Candida parapsilosis [8]): 0.8 mg/L (≈ 2.75 µM); MIC (Nakaseomyces glabratus [23]): > 100 mg/L; MIC (Sporothrix schenckii [9]): 0.8 mg/L (≈ 2.75 µM); MIC (Aspergillus fumigatus [15]): 1.56 mg/L (≈ 5.35 µM); MIC (Candida albicans [17]): 50 mg/L (≈ 172 µM); MIC (Candida parapsilosis [18]): 0.8 mg/L (≈ 2.75 µM); MIC (Arthrodermataceae [19]): 0.006 mg/L (≈ 0.0206 µM); MIC (Arthrodermataceae [24]): 0.01 mg/L (≈ 0.0343 µM); MIC (Candida albicans [25]): 100 mg/L (≈ 343 µM); MIC (Aspergillus fumigatus [10]): 0.4 mg/L (≈ 1.37 µM); MIC (Sporothrix schenckii [26]): 0.4 mg/L (≈ 1.37 µM); MIC (Microsporum canis [11]): 0.006 mg/L (≈ 0.0206 µM); MIC (Candida albicans [12]): 25 mg/L (≈ 85.8 µM); MIC [22]: 0.8 mg/L (≈ 2.75 µM); MIC (Trichophyton benhamiae [13]): 0.003 mg/L (≈ 0.0103 µM)
